Measurements of several laboratories.
Protocols differ between the studies behind these lines.
Cell line: SN12C
Effect on: cell growth or viability

SMILES | test | setting | measurement | value
Cc1cc(C)n(C(=S)[S][Au][PH](CCCCCC[PH]([Au][S]C(=S)n2nc(C)cc2C)(c2ccccc2)c2ccccc2)(c2ccccc2)c2ccccc2)n1 |  |  | GI50 | 479 nM
CC[C@@]1(O)C(=O)OCc2c1cc1n(c2=O)Cc2cc3ccccc3nc2-1 | SRB |  | GI50 | 20 nM
COc1cccc(Oc2ccccc2NC(=O)CNC(=O)c2cccc3ccccc23)c1 | SRB | 48 h | GI50 | 1450 nM
COc1cc(-c2ccc(-c3ccc(C(=N)N)nc3)s2)cc(OC)c1OC |  |  | GI50 | 2050 nM
COc1ccc(C(=O)/C=C/c2ccc(Cl)c(Cl)c2)cc1S(N)(=O)=O | SRB | 48 h | GI50 | 1400 nM
COc1ccc(-c2ccc(-c3ccc(C(=N)N)nc3)s2)cc1Cl |  |  | GI50 | 1790 nM
S=C([S][Au-][P+](CCCCCC[P+]([Au-][S]C(=S)n1cccn1)(c1ccccc1)c1ccccc1)(c1ccccc1)c1ccccc1)n1cccn1 |  |  | GI50 | 1950 nM
COc1ccc(C(=O)/C=C/c2cccc(Br)c2)cc1S(N)(=O)=O | SRB | 10 µM | inhibition | 179%
